We go through eight compounds from ChEMBL document CHEMBL3351726 (J Med Chem, 2014).

Residues, ends and D or L forms follow the SMILES beside them.

The nature of series [1]: Retention time of the compound measured over 30 mins at flow rate of 1 mL/min by HPLC. The conditions noted are these: 0.5 h. It counts as physicochemical. Summed up: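 Reversed-phase analytical HPLC or LC−MS on a SymmetryShield RP18 column (5 μm, 4.6 × 150 mm). Gradient 10−60% B over 30 min at 1 mL/min; A = 0.1% TFA in water, B = 0.1% TFA in acetonitrile.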
The test system of a further series is HEK293. The series is described as follows: Selectivity ratio of IC50 for rat Nav1.2 expressed in HEK-293 cells to IC50 for human Nav1.7 expressed in HEK-293 cells. It counts as cell-based.
A short description of series [2]: Retention time of the compound measured over 15 mins at flow rate of 1 mL/min by HPLC.

Consider `CC[C@H](C)[C@H](NC(=O)[C@H](CCCCN)NC(=O)[C@H](CCCCN)NC(=O)[C@@H]1CSSC[C@@H]2NC(=O)[C@H](CCCCN)NC(=O)[C@H](CCCNC(=N)N)NC(=O)[C@H](C)NC(=O)[C@H](CO)NC(=O)[C@H](CC(=O)O)NC(=O)[C@@H]3CSSC[C@H](NC(=O)[C@H](C(C)C)NC(=O)[C@H](CC(C)C)NC(=O)CNC(=O)[C@H](CCC(=O)O)NC(=O)[C@H](CSSC[C@H](NC(=O)[C@@H](N)Cc4ccc(O)cc4)C(=O)N[C@@H](CCC(N)=O)C(=O)N[C@@H](CCCCN)C(=O)N[C@@H](Cc4c[nH]c5ccccc45)C(=O)N[C@@H](CCSC)C(=O)N[C@@H](Cc4c[nH]c5ccccc45)C(=O)N[C@@H]([C@@H](C)O)C(=O)N3)NC2=O)C(=O)N[C@@H](CCCNC(=N)N)C(=O)N[C@@H](CC(C)C)C(=O)N[C@@H](Cc2c[nH]c3ccccc23)C(=O)N1)C(=O)N[C@H](C(=O)N[C@@H](Cc1c[nH]c2ccccc12)C(=O)O)[C@@H](C)CC` (HELM PEPTIDE1{Y.C.Q.K.W.M.W.T.C.D.S.A.R.K.C.C.E.G.L.V.C.R.L.W.C.K.K.I.I.W}$PEPTIDE1,PEPTIDE1,2:R3-16:R3|PEPTIDE1,PEPTIDE1,9:R3-21:R3|PEPTIDE1,PEPTIDE1,15:R3-25:R3$$$V2.0), for which the Retention_time worked out at 15.83 min in series [1] and 9.29 min in series [2]. Further, in the series on HEK293, the Ratio IC50 came to 9.
For the compound `CSCC[C@@H]1NC(=O)[C@H](Cc2c[nH]c3ccccc23)NC(=O)[C@H](CCCCN)NC(=O)[C@H](CCC(N)=O)NC(=O)[C@@H](NC(=O)[C@@H](N)Cc2ccc(O)cc2)CSSC[C@@H]2NC(=O)[C@@H]3CSSC[C@@H](C(=O)N[C@@H](CCCCN)C(=O)N[C@@H](CCCCN)C(=O)N[C@@H](CCCCN)C(=O)N[C@@H](CC(C)C)C(=O)N[C@@H](Cc4c[nH]c5ccccc45)C(=O)O)NC(=O)[C@H](Cc4c[nH]c5ccccc45)NC(=O)[C@H](CC(C)C)NC(=O)[C@H](CCCNC(=N)N)NC(=O)[C@H](CSSC[C@H](NC(=O)[C@H]([C@@H](C)O)NC(=O)[C@H](Cc4c[nH]c5ccccc45)NC1=O)C(=O)N[C@@H](CC(=O)O)C(=O)N[C@@H](CO)C(=O)N[C@@H](CCC(=O)O)C(=O)N[C@@H](CCCNC(=N)N)C(=O)N[C@@H](CCCCN)C(=O)N3)NC(=O)[C@H](C(C)C)NC(=O)[C@H](CC(C)C)NC(=O)CNC(=O)[C@H](CCC(=O)O)NC2=O`, the values for the Retention_time in series [1] and in series [2] were 15.44 min and 9.87 min, respectively. Besides, the Ratio IC50 in the series with HEK293 stood at 26.
In the same order, the values of `[H][C@]12CSSC[C@@H](C(=O)N[C@@H](CCCCN)C(=O)N[C@@H](CCCCN)C(=O)N[C@@H](CCCCN)C(=O)N[C@@H](CC(C)C)C(=O)N[C@@H](Cc3c[nH]c4ccccc34)C(=O)O)NC(=O)[C@H](Cc3c[nH]c4ccccc34)NC(=O)[C@H](CC(C)C)NC(=O)[C@H](CCCNC(=N)N)NC(=O)[C@]3([H])CSSC[C@]([H])(NC(=O)[C@]([H])([C@@H](C)O)NC(=O)[C@H](Cc4c[nH]c5ccccc45)NC(=O)[C@H](CCSC)NC(=O)[C@H](Cc4c[nH]c5ccccc45)NC(=O)[C@H](CCCCN)NC(=O)[C@H](CCC(N)=O)NC(=O)[C@@H](NC(=O)[C@@H](N)Cc4ccc(O)cc4)CSSC[C@]([H])(NC1=O)C(=O)N[C@@H](CCC(=O)O)C(=O)NCC(=O)N[C@@H](CC(C)C)C(=O)N[C@@H](C(C)C)C(=O)N3)C(=O)N[C@@H](CC(=O)O)C(=O)N[C@@H](CO)C(=O)N[C@@H](C)C(=O)N[C@@H](CCCNC(=N)N)C(=O)N[C@@H](CCCCN)C(=O)N2` (HELM PEPTIDE1{Y.C.Q.K.W.M.W.T.C.D.S.A.R.K.C.C.E.G.L.V.C.R.L.W.C.K.K.K.L.W}$PEPTIDE1,PEPTIDE1,2:R3-16:R3|PEPTIDE1,PEPTIDE1,9:R3-21:R3|PEPTIDE1,PEPTIDE1,15:R3-25:R3$$$V2.0) are 16.59 min, 9.86 min and 24.
As to `[H][C@]12CSSC[C@@H](C(=O)N[C@@H](CCCCN)C(=O)N[C@@H](CCCCN)C(=O)N[C@@H](CCCCN)C(=O)N[C@H](C(=O)N[C@@H](CC(C)C)C(=O)N[C@@H](Cc3c[nH]c4ccccc34)C(=O)O)[C@@H](C)CC)NC(=O)[C@H](Cc3c[nH]c4ccccc34)NC(=O)[C@H](CC(C)C)NC(=O)[C@H](CCCNC(=N)N)NC(=O)[C@]3([H])CSSC[C@]([H])(NC(=O)[C@]([H])([C@@H](C)O)NC(=O)[C@H](Cc4c[nH]c5ccccc45)NC(=O)[C@H](CCSC)NC(=O)[C@H](Cc4c[nH]c5ccccc45)NC(=O)[C@H](CCCCN)NC(=O)[C@H](CCC(N)=O)NC(=O)[C@@H](NC(=O)[C@@H](N)Cc4ccc(O)cc4)CSSC[C@]([H])(NC1=O)C(=O)N[C@@H](CCC(=O)O)C(=O)NCC(=O)N[C@@H](CC(C)C)C(=O)N[C@@H](C(C)C)C(=O)N3)C(=O)N[C@@H](CC(=O)O)C(=O)N[C@@H](CO)C(=O)N[C@@H](C)C(=O)N[C@@H](CCCNC(=N)N)C(=O)N[C@@H](CCCCN)C(=O)N2` (HELM PEPTIDE1{Y.C.Q.K.W.M.W.T.C.D.S.A.R.K.C.C.E.G.L.V.C.R.L.W.C.K.K.K.I.L.W}$PEPTIDE1,PEPTIDE1,2:R3-16:R3|PEPTIDE1,PEPTIDE1,9:R3-21:R3|PEPTIDE1,PEPTIDE1,15:R3-25:R3$$$V2.0), the Retention_time was 15.88 min in series [1] and 9.05 min in series [2]. The Ratio IC50 with HEK293 turned out to be 33.
On to `CC[C@H](C)[C@H](NC(=O)[C@](C)(CC(C)C)NC(=O)[C@H](CCCCN)NC(=O)[C@H](CCCCN)NC(=O)[C@H](CCCCN)NC(=O)[C@@H]1CSSC[C@@H]2NC(=O)[C@H](CCCCN)NC(=O)[C@H](CCCNC(=N)N)NC(=O)[C@H](C)NC(=O)[C@H](CO)NC(=O)[C@H](CC(=O)O)NC(=O)[C@@H]3CSSC[C@H](NC(=O)[C@H](C(C)C)NC(=O)[C@H](CC(C)C)NC(=O)CNC(=O)[C@H](CCC(=O)O)NC(=O)[C@H](CSSC[C@H](NC(=O)[C@@H](N)Cc4ccc(O)cc4)C(=O)N[C@@H](CCC(N)=O)C(=O)N[C@@H](CCCCN)C(=O)N[C@@H](Cc4c[nH]c5ccccc45)C(=O)N[C@@H](CCSC)C(=O)N[C@@H](Cc4c[nH]c5ccccc45)C(=O)N[C@@H]([C@@H](C)O)C(=O)N3)NC2=O)C(=O)N[C@@H](CCCNC(=N)N)C(=O)N[C@@H](CC(C)C)C(=O)N[C@@H](Cc2c[nH]c3ccccc23)C(=O)N1)C(=O)O` (HELM PEPTIDE1{Y.C.Q.K.W.M.W.T.C.D.S.A.R.K.C.C.E.G.L.V.C.R.L.W.C.K.K.K.[CC(C)C[C@](C)(N[*:1])C(=O)[*:2]].I}$PEPTIDE1,PEPTIDE1,2:R3-16:R3|PEPTIDE1,PEPTIDE1,9:R3-21:R3|PEPTIDE1,PEPTIDE1,15:R3-25:R3$$$V2.0), for which the values for the Retention_time in series [1] and in series [2] were 14.87 min and 9.03 min, respectively. The Ratio IC50 in the series on HEK293 stood at 34.2.
Turning to `CSCC[C@@H]1NC(=O)CNC(=O)[C@H](CCC(=O)O)NC(=O)[C@@H]2CSSC[C@H](NC(=O)[C@@H](N)Cc3ccc(O)cc3)C(=O)N[C@@H](CCC(N)=O)C(=O)N[C@@H](CCCCN)C(=O)N[C@@H](Cc3c[nH]c4ccccc34)C(=O)N[C@@H](CCSC)C(=O)N[C@@H](Cc3c[nH]c4ccccc34)C(=O)N[C@@H]([C@@H](C)O)C(=O)N[C@H]3CSSC[C@H](NC(=O)[C@H](C(C)C)NC1=O)C(=O)N[C@@H](CCCNC(=N)N)C(=O)N[C@@H](CC(C)C)C(=O)N[C@@H](Cc1c[nH]c4ccccc14)C(=O)N[C@H](C(=O)N[C@@H](CCCCN)C(=O)N[C@@H](CCCCN)C(=O)N[C@@H](CCCCN)C(=O)N[C@@H](CC(C)C)C(=O)N[C@@H](Cc1c[nH]c4ccccc14)C(=O)O)CSSC[C@H](NC(=O)[C@H](CCCCN)NC(=O)[C@H](CCCNC(=N)N)NC(=O)[C@H](CCC(=O)O)NC(=O)[C@H](CO)NC(=O)[C@H](CC(=O)O)NC3=O)C(=O)N2`, the figures for the Retention_time in series [1] and in series [2] were 14.54 min and 9.35 min, respectively.
For the compound `CSCC[C@@H]1NC(=O)CNC(=O)[C@H](CCC(=O)O)NC(=O)[C@@H]2CSSC[C@H](NC(=O)[C@@H](N)Cc3ccc(O)cc3)C(=O)N[C@@H](CCC(N)=O)C(=O)N[C@@H](CCCCN)C(=O)N[C@@H](Cc3c[nH]c4ccccc34)C(=O)N[C@@H](CCSC)C(=O)N[C@@H](Cc3c[nH]c4ccccc34)C(=O)N[C@@H]([C@@H](C)O)C(=O)N[C@H]3CSSC[C@H](NC(=O)[C@H](C(C)C)NC1=O)C(=O)N[C@@H](CCCNC(=N)N)C(=O)N[C@@H](CC(C)C)C(=O)N[C@@H](Cc1c[nH]c4ccccc14)C(=O)N[C@H](C(=O)N[C@@H](CCCCN)C(=O)N[C@@H](CCCCN)C(=O)N[C@@H](CCCCN)C(=O)N[C@@H](CC(C)C)C(=O)N[C@@H](Cc1c[nH]c4ccccc14)C(N)=O)CSSC[C@H](NC(=O)[C@H](CCCCN)NC(=O)[C@H](CCCNC(=N)N)NC(=O)[C@H](CCC(=O)O)NC(=O)[C@H](CO)NC(=O)[C@H](CC(=O)O)NC3=O)C(=O)N2`, the Retention_time is given as 14.78 min in series [1] and 9 min in series [2].
Take `[H][C@]12CSSC[C@@H](C(=O)N[C@@H](CCCCN)C(=O)N[C@@H](CCCCN)C(=O)N[C@H](C(=O)N[C@H](C(=O)O)[C@@H](C)CC)[C@@H](C)CC)NC(=O)[C@H](Cc3c[nH]c4ccccc34)NC(=O)[C@H](CC(C)C)NC(=O)[C@H](CCCNC(=N)N)NC(=O)[C@]3([H])CSSC[C@]([H])(NC(=O)[C@]([H])([C@@H](C)O)NC(=O)[C@H](Cc4c[nH]c5ccccc45)NC(=O)[C@H](CCSC)NC(=O)[C@H](Cc4c[nH]c5ccccc45)NC(=O)[C@H](CCCCN)NC(=O)[C@H](CCC(N)=O)NC(=O)[C@@H](NC(=O)[C@@H](N)Cc4ccc(O)cc4)CSSC[C@]([H])(NC1=O)C(=O)N[C@@H](CCC(=O)O)C(=O)NCC(=O)N[C@@H](CC(C)C)C(=O)N[C@@H](C(C)C)C(=O)N3)C(=O)N[C@@H](CC(=O)O)C(=O)N[C@@H](CO)C(=O)N[C@@H](C)C(=O)N[C@@H](CCCNC(=N)N)C(=O)N[C@@H](CCCCN)C(=O)N2` (HELM PEPTIDE1{Y.C.Q.K.W.M.W.T.C.D.S.A.R.K.C.C.E.G.L.V.C.R.L.W.C.K.K.I.I}$PEPTIDE1,PEPTIDE1,2:R3-16:R3|PEPTIDE1,PEPTIDE1,9:R3-21:R3|PEPTIDE1,PEPTIDE1,15:R3-25:R3$$$V2.0): the figures for the Retention_time in series [1] and in series [2] were 12.58 min and 7.9 min, respectively.
